“And” between values parts separate entries of the source, which are not always exact repeats. Equal entries are not always repeated.
Columns and labels:
[1] = target: Beta-galactosidase (Escherichia coli) (UniProt P00722); experiment: Inhibition of beta-galactosidase
[2] = Biodistribution in NMRI mouse urine at 37 MBq/ml, iv after 2 mins; type: ADME, organism-based; conditions: in vivo
Procedure, shortened: (§1)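 Male NMRI mice under isoflurane received 0.1 mL of about 37 MBq/mL tracer iv in saline (ethanol <10%). Decapitated at 2 or 60 min, n = 4 per time point. Radioactivity counted in a NaI(Tl) well counter and expressed as %ID, i.e. cpm in organ over total cpm recovered. Mean ± SD.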

Kidney [3] = experiment: Biodistribution in NMRI mouse kidney assessed per gram of tissue at 37 MBq/ml, iv after 2 mins; type: ADME, organism-based; conditions: in vivo
Procedure, shortened: (§2)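 Male NMRI mice (35–45 g), isoflurane-anaesthetised (2.5% in O2), given 0.1 mL tracer at about 37 MBq/mL in 0.9% NaCl (ethanol <10%) via tail vein. Killed by decapitation at 2 or 60 min p.i., n = 4 per time point. Blood and organs weighed, gamma counted and background corrected. Expressed as %ID/g; blood mass taken as 7% of body mass. Mean ± SD.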

Blood [4] = experiment: Biodistribution in NMRI mouse blood assessed per gram of tissue at 37 MBq/ml, iv after 2 mins; type: ADME, organism-based; conditions: in vivo
Procedure, shortened: as §2

HEK293 [5] = experiment: Drug uptake in human HEK293 cells assessed as radioactivity after 120 mins; type: ADME, cell-based; conditions: hek293, 2 h
Procedure, shortened: (§3)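 293T cells were lentivirally transduced with LacZ or, as control, VZV-tk, and kept in DMEM/10% FCS with 1 µg/mL puromycin. 200,000 cells per well were seeded and used after 24 h. Cells received fresh medium with 1.1 MBq tracer per well for 30–120 min at 37 °C, 5% CO2. After ice-cold PBS washes, cells were lysed; lysate and supernatant were gamma counted. Result is % radioactivity in the cell fraction, triplicate means.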

[6] = Metabolic stability in NMRI mouse urine assessed as drug recovery at 18 MBq, iv after 30 mins by RP-HPLC; type: ADME, organism-based; conditions: in vivo, 0.5 h
Procedure, shortened: (§4)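 NMRI mice under isoflurane received about 18 MBq tracer iv and were decapitated at 10 or 30 min, n = 2. Plasma was separated from heparinised blood by centrifugation; urine was taken at 30 min by bladder voiding and mixed with authentic compound. Both were analysed by gradient RP-HPLC, fractions gamma counted, and intact tracer was expressed as % of recovered radioactivity.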

Brain = experiment: Biodistribution in NMRI mouse brain assessed per gram of tissue at 37 MBq/ml, iv after 60 mins; type: ADME, organism-based; conditions: in vivo, 1 h
Procedure, shortened: as §2

[7] = Octanol-phosphate buffer partition coefficient, log P of the compound; type: physicochemical
Procedure, shortened: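 About 555 kBq of purified tracer was added to 2 mL n-octanol and 2 mL 0.025 M sodium phosphate pH 7.4. The mixture was vortexed 2 min at room temperature and centrifuged 5 min at 1837 g. Aliquots of each phase were weighed and gamma counted. P was taken as cpm/mL in octanol over cpm/mL in buffer, after density correction. At least triplicate.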

[8] = Biodistribution in NMRI mouse carcass at 37 MBq/ml, iv after 2 mins; type: ADME, organism-based; conditions: in vivo
Procedure, shortened: as §1

[9] = Biodistribution in NMRI mouse carcass at 37 MBq/ml, iv after 60 mins; type: ADME, organism-based; conditions: in vivo, 1 h
Procedure, shortened: as §1

HEK293 [10] = experiment: Drug uptake in human HEK293 cells assessed as radioactivity after 30 mins; type: ADME, cell-based; conditions: hek293, 0.5 h
Procedure, shortened: as §3

Kidney [11] = experiment: Biodistribution in NMRI mouse kidney assessed per gram of tissue at 37 MBq/ml, iv after 60 mins; type: ADME, organism-based; conditions: in vivo, 1 h
Procedure, shortened: as §2

Blood [12] = experiment: Biodistribution in NMRI mouse blood assessed per gram of tissue at 37 MBq/ml, iv after 60 mins; type: ADME, organism-based; conditions: in vivo, 1 h
Procedure, shortened: as §2

Stomach [13] = experiment: Biodistribution in NMRI mouse stomach assessed per gram of tissue at 37 MBq/ml, iv after 2 mins; type: ADME, organism-based; conditions: in vivo
Procedure, shortened: as §2

[14] = Biodistribution in NMRI mouse urine at 37 MBq/ml, iv after 60 mins; type: ADME, organism-based; conditions: in vivo, 1 h
Procedure, shortened: as §1

Liver [15] = experiment: Biodistribution in NMRI mouse liver assessed per gram of tissue at 37 MBq/ml, iv after 60 mins; type: ADME, organism-based; conditions: in vivo, 1 h
Procedure, shortened: as §2

Stomach [16] = experiment: Biodistribution in NMRI mouse stomach assessed per gram of tissue at 37 MBq/ml, iv after 60 mins; type: ADME, organism-based; conditions: in vivo, 1 h
Procedure, shortened: as §2

Plasma = experiment: Metabolic stability in NMRI mouse plasma assessed as drug recovery at 18 MBq, iv after 30 mins by RP-HPLC; type: ADME, organism-based; conditions: in vivo, 0.5 h
Procedure, shortened: as §4

[17] = Biodistribution in NMRI mouse spleen + pancreas assessed per gram of tissue at 37 MBq/ml, iv after 60 mins; type: ADME, organism-based; conditions: in vivo, 1 h
Procedure, shortened: as §2

Liver [18] = experiment: Biodistribution in NMRI mouse liver assessed per gram of tissue at 37 MBq/ml, iv after 2 mins; type: ADME, organism-based; conditions: in vivo
Procedure, shortened: as §2

[19] = target: Beta-galactosidase (Escherichia coli) (UniProt Q8VNN2); experiment: Inhibition of Escherichia coli beta-galactosidase assessed as substrate hydrolysis at 1 mg/ml after 15 mins by competitive binding assay in presence of ONPG; set-up: scale not given: the % may be the effect or the level left; conditions: tested as the 11C-labelled form
Chain of Beta-galactosidase (Escherichia coli) (UniProt Q8VNN2) (Q8VNN2 whole entry, looked up): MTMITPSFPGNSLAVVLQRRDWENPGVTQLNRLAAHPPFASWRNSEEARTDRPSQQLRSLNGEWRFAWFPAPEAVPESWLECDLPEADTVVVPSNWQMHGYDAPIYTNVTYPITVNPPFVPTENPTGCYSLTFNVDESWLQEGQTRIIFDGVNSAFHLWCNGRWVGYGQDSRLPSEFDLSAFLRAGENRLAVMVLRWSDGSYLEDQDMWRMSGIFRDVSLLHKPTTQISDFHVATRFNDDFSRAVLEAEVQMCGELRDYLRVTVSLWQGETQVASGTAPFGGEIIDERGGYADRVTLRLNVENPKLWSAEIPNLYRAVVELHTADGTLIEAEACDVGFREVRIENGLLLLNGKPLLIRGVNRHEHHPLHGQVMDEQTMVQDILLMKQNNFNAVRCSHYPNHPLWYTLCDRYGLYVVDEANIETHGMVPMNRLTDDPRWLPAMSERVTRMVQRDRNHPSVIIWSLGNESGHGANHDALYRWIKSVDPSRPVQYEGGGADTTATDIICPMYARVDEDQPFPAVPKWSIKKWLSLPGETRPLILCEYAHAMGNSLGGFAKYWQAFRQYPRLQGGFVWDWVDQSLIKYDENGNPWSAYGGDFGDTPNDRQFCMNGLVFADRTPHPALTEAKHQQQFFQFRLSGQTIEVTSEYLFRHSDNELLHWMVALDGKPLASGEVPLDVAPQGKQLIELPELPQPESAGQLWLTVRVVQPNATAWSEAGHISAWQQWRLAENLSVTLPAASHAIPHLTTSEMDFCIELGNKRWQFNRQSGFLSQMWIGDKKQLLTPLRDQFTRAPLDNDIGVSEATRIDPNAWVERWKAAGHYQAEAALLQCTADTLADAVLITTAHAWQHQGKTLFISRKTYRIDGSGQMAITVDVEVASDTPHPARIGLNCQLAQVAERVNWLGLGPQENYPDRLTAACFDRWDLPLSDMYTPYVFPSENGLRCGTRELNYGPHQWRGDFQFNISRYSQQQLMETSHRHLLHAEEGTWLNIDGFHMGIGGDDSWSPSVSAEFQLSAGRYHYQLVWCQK
Procedure, shortened: (§5)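 E. coli β-gal (10 U, 149 U/mg) was incubated at 37 °C with 1 mg/mL triazole in HEPES pH 7.0 (120 mM) containing 4 mM MgSO4 and 180 mM NaCl. ONPG (1 mg in 1 mL HEPES solution) was then added. Samples taken 15 and 90 min later were analysed by RP-HPLC with UV detection.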

[20] = target: Beta-galactosidase (Escherichia coli) (UniProt Q8VNN2); experiment: Inhibition of Escherichia coli beta-galactosidase assessed as substrate hydrolysis at 1 mg/ml after 90 mins by competitive binding assay in presence of ONPG; set-up: scale not given: the % may be the effect or the level left; conditions: tested as the 11C-labelled form
Procedure, shortened: as §5

Chain of Beta-galactosidase (Escherichia coli) (UniProt P00722) (P00722 whole entry, looked up): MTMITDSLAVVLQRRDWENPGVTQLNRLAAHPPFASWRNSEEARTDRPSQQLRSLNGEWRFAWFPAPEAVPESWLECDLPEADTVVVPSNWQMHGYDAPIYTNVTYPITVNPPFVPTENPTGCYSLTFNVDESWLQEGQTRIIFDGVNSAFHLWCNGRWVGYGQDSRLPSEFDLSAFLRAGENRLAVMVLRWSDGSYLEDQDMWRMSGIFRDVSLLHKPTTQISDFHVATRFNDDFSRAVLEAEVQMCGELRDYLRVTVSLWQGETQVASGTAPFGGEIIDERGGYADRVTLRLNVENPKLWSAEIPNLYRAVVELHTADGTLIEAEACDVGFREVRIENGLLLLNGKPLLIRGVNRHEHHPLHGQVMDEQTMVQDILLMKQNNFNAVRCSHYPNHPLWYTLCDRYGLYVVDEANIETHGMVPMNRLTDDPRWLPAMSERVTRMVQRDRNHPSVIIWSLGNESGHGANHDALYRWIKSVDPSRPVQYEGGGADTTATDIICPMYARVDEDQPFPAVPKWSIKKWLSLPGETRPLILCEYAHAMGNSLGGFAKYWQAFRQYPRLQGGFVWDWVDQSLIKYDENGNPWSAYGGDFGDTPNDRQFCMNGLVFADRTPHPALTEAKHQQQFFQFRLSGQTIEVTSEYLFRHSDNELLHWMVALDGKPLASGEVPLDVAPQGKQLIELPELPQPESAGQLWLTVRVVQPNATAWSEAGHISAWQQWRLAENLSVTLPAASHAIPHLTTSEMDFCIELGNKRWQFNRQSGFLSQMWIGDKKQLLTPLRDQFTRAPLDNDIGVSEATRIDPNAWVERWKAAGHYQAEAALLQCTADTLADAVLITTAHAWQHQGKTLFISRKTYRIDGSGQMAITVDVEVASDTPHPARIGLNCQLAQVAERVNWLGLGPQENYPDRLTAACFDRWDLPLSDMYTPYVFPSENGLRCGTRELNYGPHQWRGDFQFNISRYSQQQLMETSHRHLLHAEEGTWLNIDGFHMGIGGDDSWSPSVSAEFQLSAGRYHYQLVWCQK

Drug uptake [2] | Drug uptake (Kidney [3]) | Drug uptake (HEK293 [5]) | Stability [6] | Drug uptake (Brain) | logP [7] | Drug uptake [8] | Drug uptake [9] | Drug uptake (Kidney [11]) | Drug uptake (Stomach [13]) | Drug uptake [14] | Drug uptake (Liver [15]) | Drug uptake (Stomach [16]) | Stability (Plasma) | Drug uptake [17] | Drug uptake (Liver [18]) | Structure (SMILES) | further results
– | – | – | – | – | – | – | – | – | – | – | – | – | – | – | – | OC[C@H]1O[C@@H](n2cc(-c3ccccc3)nn2)[C@H](O)[C@@H](O)[C@H]1O | Ki [1]: 330 µM
0.1 %ID | 7.2 %ID and 5.7 %ID | 1.4% | Stable | 0 %ID and 0.2 %ID | 1.4 | 34.3 %ID | 12.2 %ID | 1 %ID and 1.4 %ID | 1.1 %ID and 0.9 %ID | 2.8 %ID | 7.1 %ID and 3.4 %ID | 0.4 %ID and 0.2 %ID | Stable | 0.4 %ID and 1.2 %ID | 12.1 %ID and 25.8 %ID | [11CH3]Oc1ccc2cc(-c3cn([C@@H]4O[C@H](CO)[C@H](O)[C@H](O)[C@H]4O)nn3)ccc2c1 | Drug uptake (Blood [4]): 50.9 %ID and 18.6 %ID; Drug uptake (HEK293 [10]): 0.6%; Drug uptake (Blood [12]): 4.2 %ID and 1.6 %ID
– | – | – | – | – | – | – | – | – | – | – | – | – | – | – | – | COc1ccc(-c2cn([C@@H]3O[C@H](CO)[C@H](O)[C@H](O)[C@H]3O)nn2)cc1 | Activity [19]: 40%; Activity [20]: 70%
3.1 %ID | 16.1 %ID and 19.3 %ID | 0.4% | Stable | 0 %ID and 0.3 %ID | -0.1 | 38.1 %ID | 19.6 %ID | 4 %ID and 4.4 %ID | 0.9 %ID and 1.5 %ID | 47.5 %ID | 13.4 %ID and 6.3 %ID | 0.9 %ID and 1.4 %ID | Stable | 0.6 %ID and 1.7 %ID | 18.7 %ID and 8.7 %ID | [11CH3]Oc1ccc(-c2cn([C@@H]3O[C@H](CO)[C@H](O)[C@H](O)[C@H]3O)nn2)cc1 | –

Source: ChEMBL document CHEMBL1154075, “Synthesis and biological evaluation of (11)C-labeled beta-galactosyl triazoles as potential PET tracers for in vivo LacZ reporter gene imaging” (Bioorg Med Chem, 2009)
